Columns and labels:
Experiment in all cases: radiolabelled iodothyronine uptake inhibition in transfected COS1 cells
Format in all cases: cell-based
[1] = target: LAT1 (hSLC7A5, cotransfected with hSLC3A2) (Homo sapiens, UniProt Q01650)
In short: (§1)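 COS1 cells cotransfected with 100 ng transporter vector, 100 ng hSLC3A2 (4F2 heavy chain), and 50 ng hCRYM to limit efflux; empty vector served as control. At 48 h post-transfection, cells were washed in BSA-free DPBS+Ca²⁺/Mg²⁺/0.1% glucose. They were then incubated at 37°C with 1 nM 3,3′-T2 plus [¹²⁵I]-3,3′-T2 (5 × 10⁴ cpm) and increasing inhibitor concentrations or vehicle. Finally, cells were rinsed, lysed in 0.1 N NaOH, and gamma-counted.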

[2] = target: T1, LAT2 (hSLC7A8, cotransfected with hSLC3A2) (Homo sapiens, UniProt Q9UHI5)
T1 sequence (Q9UHI5 1-535): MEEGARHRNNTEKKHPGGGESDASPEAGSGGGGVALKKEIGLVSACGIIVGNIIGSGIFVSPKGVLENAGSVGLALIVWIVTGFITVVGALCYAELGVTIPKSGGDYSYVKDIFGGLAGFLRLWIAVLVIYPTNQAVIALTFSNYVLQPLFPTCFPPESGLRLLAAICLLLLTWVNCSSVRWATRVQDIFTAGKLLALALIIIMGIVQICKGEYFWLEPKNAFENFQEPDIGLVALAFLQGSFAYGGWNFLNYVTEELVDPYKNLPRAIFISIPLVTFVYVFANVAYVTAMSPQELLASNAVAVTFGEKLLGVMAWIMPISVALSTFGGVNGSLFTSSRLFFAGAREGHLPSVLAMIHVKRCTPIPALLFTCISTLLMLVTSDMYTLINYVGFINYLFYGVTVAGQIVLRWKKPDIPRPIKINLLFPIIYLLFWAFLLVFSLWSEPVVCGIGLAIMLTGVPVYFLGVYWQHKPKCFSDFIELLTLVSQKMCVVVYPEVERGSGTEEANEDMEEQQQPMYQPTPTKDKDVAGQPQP
T1 sequence (P08195 2-529 partner): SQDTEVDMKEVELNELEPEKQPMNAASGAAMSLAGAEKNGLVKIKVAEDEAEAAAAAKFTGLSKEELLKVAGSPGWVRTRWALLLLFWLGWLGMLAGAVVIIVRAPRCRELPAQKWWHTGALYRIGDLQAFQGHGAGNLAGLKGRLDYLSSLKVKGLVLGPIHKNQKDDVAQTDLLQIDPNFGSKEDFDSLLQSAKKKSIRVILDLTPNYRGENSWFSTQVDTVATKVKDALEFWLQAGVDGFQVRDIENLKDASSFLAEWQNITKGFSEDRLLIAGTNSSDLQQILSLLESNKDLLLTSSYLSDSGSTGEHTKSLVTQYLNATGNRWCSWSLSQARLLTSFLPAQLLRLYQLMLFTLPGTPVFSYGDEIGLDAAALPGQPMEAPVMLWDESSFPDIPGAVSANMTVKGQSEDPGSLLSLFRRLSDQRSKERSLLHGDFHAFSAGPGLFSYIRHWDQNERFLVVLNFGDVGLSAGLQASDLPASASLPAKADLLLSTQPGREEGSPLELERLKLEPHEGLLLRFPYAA
In short: as §1

MCT10 (hMCT10) = target: T2, MCT10 (hMCT10) (Homo sapiens, UniProt Q8TF71)
T2 sequence (Q8TF71 1-515): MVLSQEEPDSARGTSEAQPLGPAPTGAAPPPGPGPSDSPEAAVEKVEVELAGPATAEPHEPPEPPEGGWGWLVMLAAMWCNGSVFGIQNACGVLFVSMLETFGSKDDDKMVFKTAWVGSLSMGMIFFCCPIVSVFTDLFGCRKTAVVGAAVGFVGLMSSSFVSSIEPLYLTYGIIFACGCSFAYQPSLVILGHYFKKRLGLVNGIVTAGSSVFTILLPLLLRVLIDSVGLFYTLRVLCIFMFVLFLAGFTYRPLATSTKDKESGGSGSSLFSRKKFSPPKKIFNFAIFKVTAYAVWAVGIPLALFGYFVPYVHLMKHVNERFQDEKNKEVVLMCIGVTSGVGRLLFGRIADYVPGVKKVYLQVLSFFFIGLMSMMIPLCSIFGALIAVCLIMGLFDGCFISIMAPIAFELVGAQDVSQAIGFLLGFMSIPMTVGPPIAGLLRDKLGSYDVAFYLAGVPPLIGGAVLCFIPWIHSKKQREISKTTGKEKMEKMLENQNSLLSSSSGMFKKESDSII

[3] = target: T3, OATP1A2 (Human (h) OATP1A2) (Homo sapiens, UniProt P46721)
T3 sequence (P46721 1-670): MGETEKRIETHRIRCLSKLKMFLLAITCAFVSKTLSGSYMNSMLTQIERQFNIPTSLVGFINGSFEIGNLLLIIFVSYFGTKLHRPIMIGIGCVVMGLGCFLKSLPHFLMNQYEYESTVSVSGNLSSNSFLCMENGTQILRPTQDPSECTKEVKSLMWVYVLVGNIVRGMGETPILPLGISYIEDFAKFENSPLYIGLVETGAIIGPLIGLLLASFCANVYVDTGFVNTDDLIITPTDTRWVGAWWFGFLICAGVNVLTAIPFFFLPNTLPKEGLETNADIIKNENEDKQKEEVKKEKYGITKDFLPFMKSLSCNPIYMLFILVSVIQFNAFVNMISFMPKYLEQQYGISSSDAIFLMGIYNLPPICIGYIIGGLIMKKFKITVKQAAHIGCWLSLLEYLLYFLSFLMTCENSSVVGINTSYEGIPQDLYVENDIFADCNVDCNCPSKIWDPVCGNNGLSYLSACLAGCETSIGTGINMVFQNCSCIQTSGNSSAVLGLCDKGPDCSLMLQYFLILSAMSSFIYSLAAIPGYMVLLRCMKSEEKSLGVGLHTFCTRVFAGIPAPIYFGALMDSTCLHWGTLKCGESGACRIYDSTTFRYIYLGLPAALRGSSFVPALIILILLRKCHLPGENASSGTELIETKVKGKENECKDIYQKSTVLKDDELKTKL

MCT8 (hMCT8) = MCT8 (hMCT8) (Homo sapiens, UniProt P36021)
Chain of MCT8 (hMCT8) (P36021 2-539): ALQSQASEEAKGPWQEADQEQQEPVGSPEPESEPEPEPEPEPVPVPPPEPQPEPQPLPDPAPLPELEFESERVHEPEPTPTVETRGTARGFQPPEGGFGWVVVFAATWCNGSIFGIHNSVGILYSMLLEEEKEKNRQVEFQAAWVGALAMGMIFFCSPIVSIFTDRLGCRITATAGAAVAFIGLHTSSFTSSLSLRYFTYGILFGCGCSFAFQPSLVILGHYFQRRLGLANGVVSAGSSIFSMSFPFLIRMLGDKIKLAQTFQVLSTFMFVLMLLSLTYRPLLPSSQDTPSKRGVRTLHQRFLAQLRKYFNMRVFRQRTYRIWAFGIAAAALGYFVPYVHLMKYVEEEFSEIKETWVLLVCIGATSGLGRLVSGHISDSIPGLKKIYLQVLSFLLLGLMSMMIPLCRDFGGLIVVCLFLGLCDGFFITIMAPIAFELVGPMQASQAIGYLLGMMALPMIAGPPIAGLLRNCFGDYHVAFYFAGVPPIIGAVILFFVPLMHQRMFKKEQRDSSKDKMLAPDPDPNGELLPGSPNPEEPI

Chain of LAT1 (hSLC7A5, cotransfected with hSLC3A2) (Q01650 whole entry, one chain of several): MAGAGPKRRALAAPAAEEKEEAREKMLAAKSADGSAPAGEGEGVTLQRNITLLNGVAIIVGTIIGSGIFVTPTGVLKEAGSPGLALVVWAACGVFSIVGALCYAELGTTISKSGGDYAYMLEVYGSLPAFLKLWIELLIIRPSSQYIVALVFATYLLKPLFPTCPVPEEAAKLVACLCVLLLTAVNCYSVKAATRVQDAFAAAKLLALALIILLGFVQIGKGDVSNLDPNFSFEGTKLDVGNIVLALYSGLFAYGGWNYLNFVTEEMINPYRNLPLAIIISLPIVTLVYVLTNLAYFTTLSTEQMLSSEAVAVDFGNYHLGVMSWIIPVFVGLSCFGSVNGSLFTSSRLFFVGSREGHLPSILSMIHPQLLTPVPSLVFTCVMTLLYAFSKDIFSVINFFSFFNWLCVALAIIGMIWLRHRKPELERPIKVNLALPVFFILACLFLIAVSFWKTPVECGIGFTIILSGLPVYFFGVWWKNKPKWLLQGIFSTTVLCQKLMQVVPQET

Compound	IC50 (MCT10 (hMCT10))	IC50 [3]	IC50 (MCT8 (hMCT8))	further results
NC1(C(=O)O)CC2CCC1C2 (stereo not shown) [BCH, 2-Amino-2-norbornanecarboxylic acid]				IC50 [1]: 146 µM; IC50 [2]: ~100 µM
N[C@@H](Cc1c[nH]c2ccccc12)C(=O)O [L-tryptophan]	> 10000 µM			
C[C@@H]1O[C@@H](O[C@H]2[C@H](Oc3cc(O)c4c(c3)O[C@H](c3ccc(O)cc3)CC4=O)O[C@H](CO)[C@@H](O)[C@@H]2O)[C@H](O)[C@H](O)[C@H]1O [Naringin]		23 µM		
CO[C@H]1/C=C/O[C@@]2(C)Oc3c(C)c(O)c4c(O)c(c(/C=N/N5CCN(C)CC5)c(O)c4c3C2=O)NC(=O)/C(C)=C\C=C\[C@H](C)[C@H](O)[C@@H](C)[C@@H](O)[C@@H](C)[C@H](OC(C)=O)[C@@H]1C [Rifampicin]		50 µM		
COc1cc([C@@H]2Oc3c(O)cc([C@H]4Oc5cc(O)cc(O)c5C(=O)[C@@H]4O)cc3[C@H]2CO)ccc1O [Silychristin]		> 10 µM	0.12 µM	
COc1ccc(CCN(C)CCCC(C#N)(c2ccc(OC)c(OC)c2)C(C)C)cc1OC (stereo not shown) [Verapamil]	> 100 µM	1.5 µM	~100 µM	

Reference: article PMC9526468 (Thyroid, 2022)
